Like-named read-outs stand apart in the source and are kept apart here.
Legend:
Type in all cases: cell-based
[1] = tested on: Human umbilical vein endothelial cell (HUVEC); assay: MTT in vitro cytotoxicity assay, HUVEC; conditions: for selectivity toward the normal cell line HUVEC compared with berberine: cancer cell lines versus HUVEC
Outline: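 HUVEC used at passages 1–7, grown in endothelial basal medium with 3% FBS growth supplement. Seeded at 5,000 cells/well and held 24 h at 37°C, 5% CO2. Test compound in DMSO, diluted in medium (0.1% DMSO final), given at 1.95–250 μM for 48 h. MTT added for 4 h, formazan dissolved in DMSO, absorbance read at 570 nm less 630 nm. IC50 from viability versus dose; at least triplicate, mean ± SD.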

[2] = tested on: SW-1990 (human pancreatic carcinoma) cells; assay: MTT in vitro cytotoxicity assay, SW-1990; conditions: for IC50: read-out: IC50 (μM) SW-1990
Outline: (§1)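 Cells grown in DMEM with 10% FBS, penicillin/streptomycin, 37°C, 5% CO2. Seeded at 10,000 (MCF-7), 5,000 (SW-1990) or 6,000 (SMMC-7721) per well for 24 h. Test compound in DMSO, diluted in medium (0.1% DMSO), given at 1.95–250 μM final for 48 h. MTT (5 mg/mL, 10% v/v) added for 4 h; formazan dissolved in DMSO; A570 read, 630 nm background. % inhibition calculated versus 0.1% DMSO control; IC50 from viability–dose plot; at least triplicate, mean ± SD.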

[3] = tested on: MCF-7 (human breast adenocarcinoma) cells; assay: MTT in vitro cytotoxicity assay, MCF-7; conditions: read-out: IC50 (μM) MCF-7
Outline: as §1

[4] = tested on: SMMC-7721 (human liver carcinoma) cells; assay: MTT in vitro cytotoxicity assay, SMMC-7721; conditions: read-out: IC50 (μM) SMMC-7721
Outline: as §1

[5] = MTT assay after 48 hours of drug exposure, mean ± SD

Compound | IC50 [2, 5] | IC50 [3, 5] | IC50 [4, 5] | other results
COc1ccc2cc3[n+](cc2c1OC)CCc1cc2c(cc1-3)OCO2 [BBR, berberine, reference compound] |  |  |  | IC50 ([1]; Homo sapiens, HUVEC, 48 h, read-out: IC50 (μM) HUVEC): 18.3 ± 2.31 µM; IC50 ([2]; Homo sapiens, SW1990, 48 h): 27.6 ± 3.04 µM; inhibition at 62.5 µM ([2]; Homo sapiens, SW1990, read-out: inhibition against SW-1990 cell growth): > 50%; IC50 ([3]; Homo sapiens, MCF7, 48 h): 122 ± 11.3 µM; IC50 ([4]; Homo sapiens, SMMC-7721, 48 h): 68.1 ± 7.76 µM
COc1ccc2cc3[n+](cc2c1OCCc1cn(Cc2ccc(F)c(F)c2)nn1)CCc1cc2c(cc1-3)OCO2 [Compound 29, 9-O-[1-(3,4-difluorobenzyl)-4-ethyl-1H-1,2,3-triazole] berberine chloride] | 38.5 ± 4.65 µM | 81.2 ± 10.4 µM | 43.8 ± 5.32 µM | 
COc1ccc2cc3[n+](cc2c1OCCc1cn(Cc2ccc(F)cc2F)nn1)CCc1cc2c(cc1-3)OCO2 [Compound 27, 9-O-[1-(2,4-difluorobenzyl)-4-ethyl-1H-1,2,3-triazole] berberine chloride] | 69 ± 9.33 µM | 70.7 ± 6.45 µM | 35.9 ± 4.76 µM | 
9-O-[1-(4-fluorobenzyl)-4-ethyl-1H-1, 2, 3-triazole] berberine chloride [Compound 7] | 53.6 ± 6.33 µM | 73.5 ± 10.2 µM | 54.6 ± 5.98 µM | 
9-O-[1-(3-fluorobenzyl)-4-ethyl-1H-1, 2, 3-triazole] berberine chloride [Compound 6] | 62.6 ± 7.85 µM | 69.9 ± 8.73 µM | 51.5 ± 6.03 µM | 
COC(=O)c1ccc(Cn2cc(CCOc3c(OC)ccc4cc5[n+](cc34)CCc3cc4c(cc3-5)OCO4)nn2)cc1 [Compound 25, 9-O-[1-(4-methyl formatebenzyl)-4-ethyl-1H-1,2,3-triazole] berberine chloride] | 165 ± 18.9 µM | 249 ± 20.1 µM | 53.5 ± 5.84 µM | 
COc1ccc2cc3[n+](cc2c1OCCc1cn(Cc2ccc(C)cc2)nn1)CCc1cc2c(cc1-3)OCO2.[Cl-] [Compound 15, 9-O-[1-(4-methylbenzyl)-4-ethyl-1H-1,2,3-triazole] berberine chloride] | 32 ± 4.23 µM | 37.8 ± 4.66 µM | 39.4 ± 4.98 µM | selectivity toward the normal cell line HUVEC compared with berberine [1]: much better selectivity than berberine
COc1ccc2cc3[n+](cc2c1OCCc1cn(Cc2ccc(C(F)(F)F)cc2)nn1)CCc1cc2c(cc1-3)OCO2 [Compound 21, 9-O-[1-(4-(trifluoromethyl)benzyl-4-ethyl-1H-1,2,3-triazole]berberine chloride] | 36.8 ± 3.45 µM | 68.1 ± 7.56 µM | 23.3 ± 2.63 µM | 
9-O-[1-(2-methylbenzyl)-4-ethyl-1H-1, 2, 3-triazole] berberine chloride [Compound 14] | 23.7 ± 3.47 µM | 40.8 ± 5.92 µM | 19.9 ± 2.33 µM | selectivity toward the normal cell line HUVEC compared with berberine [1]: much better selectivity than berberine
9-O-[1-(2-fluorobenzyl)-4-ethyl-1H-1, 2, 3-triazole] berberine chloride [Compound 5] | 64 ± 8.46 µM | 75 ± 9.35 µM | 44.5 ± 4.88 µM | 
COc1ccc2cc3[n+](cc2c1OCCc1cn(Cc2ccc(Br)cc2)nn1)CCc1cc2c(cc1-3)OCO2 [Compound 13, 9-O-[1-(4-bromobenzyl)-4-ethyl-1H-1,2,3-triazole] berberine chloride] | 30.4 ± 4.89 µM | 47.1 ± 6.93 µM | 20 ± 2.37 µM | 
COc1ccc2cc3[n+](cc2c1OCCc1cn(Cc2cc(Cl)ccc2Cl)nn1)CCc1cc2c(cc1-3)OCO2 [Compound 33, 9-O-[1-(2,5-dichlorobenzyl)-4-ethyl-1H-1,2,3-triazole] berberine chloride] | 38.6 ± 4.57 µM | 65.5 ± 7.22 µM | 24.2 ± 3.48 µM | 
COc1ccc2cc3[n+](cc2c1OCCc1cn(Cc2ccc(Cl)c(Cl)c2)nn1)CCc1cc2c(cc1-3)OCO2.[Cl-] [Compound 35, 9-O-[1-(3,4-dichlorobenzyl)-4-ethyl-1H-1,2,3-triazole] berberine chloride] | 20.4 ± 2.35 µM | 30.8 ± 4.32 µM | 16.1 ± 2.92 µM | IC50 against HUVECs relative to compound 32 ([1]; ratio to compound 32 IC50): four times lower than that of 32
COc1ccc2cc3[n+](cc2c1OCCc1cn(Cc2cccc(C(F)(F)F)c2)nn1)CCc1cc2c(cc1-3)OCO2 [Compound 20, 9-O-[1-(3-(trifluoromethyl)benzyl-4-ethyl-1H-1,2,3-triazole]berberine chloride] | 39.3 ± 3.76 µM | 86.2 ± 10.5 µM | 32.2 ± 5.2 µM | 
